Most compounds without a hit are left out; they make up all but 0.68% or so of the library.
TNAP act hiacc = TNAP activators at high phosphate acceptor level, primary screen, biochemical, luminescence, uHTS; Alkaline phosphatase, tissue-nonspecific isozyme (Homo sapiens), P05186; purified TNAP, CDP-star luminescence, 1 M DEA, 30 min; stronger effect = higher value; 0 = EDTA background, 1 = DMSO-only activity; activation factor at 20 µM; 200,000 tested, under 10 active;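 active = activation factor at least 2 at 20 µM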
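Test system – human TNAP · Doses – 20 µM single point · Incubation – 30 min, room temperature · Signal – luminescent substrate turnover signal · Read-out basis – activation factor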
Pf gametocyte = late stage P. falciparum gametocyte viability inhibitors, primary screen, ATP luminescence, HTS. P. falciparum stage V gametocytes, 24 h. inhibition, % at 10.9 µM. 150,000 compounds, 0.065% hits. AID 743093, 2013;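 active = inhibition above the mean plus 3 SD of compounds within the control limits, set per campaign, cut at about 38% in these data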;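 note: 0% = DMSO wells and 100% = medium only without gametocytes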
HMGR II inh = inhibitors of E. faecalis class II HMGR, primary screen, biochemical, Enterococcus faecalis | HMG-CoA reductase (Enterococcus faecalis, mvaE) | purified E. faecalis HMGR, NADPH absorbance 340 nm kinetic | 190,000 compounds, 0.41% hits | AID 1066, 2008 | inhibition, % at 10 µM;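 active = inhibition above a set limit, the median over all tested compounds plus 3 SD, cut at about 9.5% in these data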;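 note: enzyme runs in reverse so mevalonate oxidation gives rising NADPH absorbance; 0% = complete reaction with DMSO and 100% = background rate lacking mevalonate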
Furin inhibitor = human furin inhibitors, primary screen, biochemical, fluorescence intensity | AID 463115, 2010 | purified furin, fluorogenic substrate cleavage | 220,000 compounds, 0.061% hits | inhibition, % at 20 µM or 30 µM; in the data active = inhibition above about 25%
Target sequence (P09958 108-714 limits assumed): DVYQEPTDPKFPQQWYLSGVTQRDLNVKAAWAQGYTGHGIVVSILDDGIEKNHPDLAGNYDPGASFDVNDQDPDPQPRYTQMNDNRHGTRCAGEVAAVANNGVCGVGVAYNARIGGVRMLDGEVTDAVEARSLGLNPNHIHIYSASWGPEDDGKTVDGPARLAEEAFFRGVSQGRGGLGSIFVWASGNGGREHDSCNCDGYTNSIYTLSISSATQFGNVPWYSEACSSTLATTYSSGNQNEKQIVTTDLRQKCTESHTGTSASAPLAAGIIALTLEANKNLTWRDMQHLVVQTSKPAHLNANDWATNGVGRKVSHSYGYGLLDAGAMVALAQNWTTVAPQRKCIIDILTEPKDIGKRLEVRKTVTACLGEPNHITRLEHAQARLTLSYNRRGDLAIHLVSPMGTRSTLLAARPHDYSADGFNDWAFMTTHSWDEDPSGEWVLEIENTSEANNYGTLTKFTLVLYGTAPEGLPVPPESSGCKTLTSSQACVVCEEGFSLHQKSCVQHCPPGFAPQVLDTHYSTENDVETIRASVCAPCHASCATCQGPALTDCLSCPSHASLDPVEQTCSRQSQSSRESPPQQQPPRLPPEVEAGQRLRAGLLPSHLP
TNAP inh hi DEA = human TNAP enzyme inhibitors, primary screen, biochemical, luminescent, high phosphate acceptor level, uHTS | Alkaline phosphatase, tissue-nonspecific isozyme (Homo sapiens), P05186 | 200,000 compounds, 0.03% hits | purified TNAP, CDP-star luminescence, 1 M DEA | inhibition, % at 20 µM | AID 1135, 2008;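 active = over 50% inhibition of tissue-nonspecific alkaline phosphatase at 20 µM in the single-dose screen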;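 note: plate controls were DMSO wells for no effect and EDTA-quenched wells as full inhibition for full effect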
TNAP inh no acc = human TNAP enzyme inhibitors, primary screen, biochemical, luminescent, no phosphate acceptor, uHTS. purified TNAP, CDP-star luminescence, 30 min. 200,000 compounds, 0.26% hits. inhibition, % at 20 µM;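 active = tissue-nonspecific alkaline phosphatase inhibition above about 50% at 20 µM in the single-dose screen, limit read from the data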;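 note: 0% = DMSO negative control and 100% = EDTA positive control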
Numbers without * were called inactive; / = no result shown; ! = repeats disagree.

SMILES | TNAP act hiacc | Pf gametocyte | HMGR II inh | Furin inhibitor | TNAP inh hi DEA | TNAP inh no acc
O=C(COC(=O)c1ccc2c(=O)n3c(nc2c1)CCC3)Nc1ccc(OC(F)F)cc1 | 1.1 | 3 | -3 | -15 | -7 | -8
Cc1ccc(-n2ncc3c2ncn2c(C)nnc32)cc1C | 1 | / | -5 | -14 | 0 | 84*
Cn1nnc2cc(C(=O)Nc3ccc4ccccc4c3)ccc21 | 1.1 | / | 13* | -21 | -5 | -11
COc1ccc(Cc2nn3c(-c4ccccc4OC)nnc3s2)cc1 | 1.1 | -19 | -7 | -32 | -7 | 59*
COc1ccc(CN2C(=O)[C@@H]3C(c4ccccc4Cl)=NO[C@@H]3C2=O)cc1 | 1.1 | 11 | 11* | -15 | -7 | -14
O=C(Nc1ccc(-c2cn3c(n2)SCC3)cc1)c1ccc2c(c1)OCO2 | 1 | -18 | 13* | -28 | -3 | -5
CC(C)c1nc(SCC(=O)NCc2ccccc2)n[nH]1 | 1 | -11 | -3 | -19 | -2 | -3
CCOc1ccc(-c2[nH]ncc2Oc2ccccc2OCC)c(O)c1 | 1 | / | 24* | 5 | -2 | -10
CCc1nnc(NC(=O)CSc2nc3cc(OC)ccc3cc2C)s1 | 1 | -13 | 2 | -22 | -2 | -8
O=C(NC1CCCCC1)C1c2ccccc2C(=O)N1Cc1ccc2c(c1)OCO2 (centres undefined) | 1 | -10 | -5 | -16 | -1 | -27
COc1ccc(N(C)C(=O)c2oc(=O)c3ccccc3c2-c2ccc(C)cc2)c(OC)c1 | / | -17 | / | -9 | / | /
Cc1ccc(C)c(-n2[nH]c3c4c(ccc3c2=O)C(=O)c2ccccc2C4=O)c1 | 0.9 | / | 2 | -16 | 7 | 2
CC1CCN(c2cc(N)c(Cl)cc2[N+](=O)[O-])CC1 | 1 | / | 16* | -5 | 3 | -1
COc1ccc(OC)c(-c2cc(C3CCN(c4ncccc4[N+](=O)[O-])CC3)[nH]n2)c1 | 1 | / | -2 | -16 | 2 | -5
COC(=O)c1ccc(NC(=O)Nc2ccccc2F)cc1 | 1 | 11 | 17* | -27 | -3 | -5
Cc1ccc(-c2cc(C(=O)N/N=C/c3c[nH]c4ccccc34)[nH]n2)cc1 | 0.9 | -41 | 2 | -17 | 10 | 71*
O=C(CSc1nnnn1-c1ccc(F)cc1)c1ccc(O)c(O)c1 | 0.9 | -32 | 1 | -7 | 15 | 75*
Cn1cc(CNCc2cnc3ccccn23)c(-c2ccc(Oc3ccccc3)cc2)n1 | 0.6 | -3 | 8 | -11 | 39 | 74*
CCCCNC(=O)c1ccccc1NC(=O)CCSc1ccccc1 | 1.1 | / | 15* | -13 | -5 | -17
COc1ccc(S(=O)(=O)N/N=C(/C)c2ccc(Cl)cc2)cc1 | 1 | / | 1 | -10 | -5 | -11
COCCC(=O)N1CCCC(C(=O)c2ccc3c4c(cccc24)CC3)C1 (centres undefined) | 0.9 | -9 | 11* | -33 | 8 | 4
O=C(NCCc1c[nH]c2ccccc12)c1cnccn1 | 1 | 32 | -4 | -8 | 2 | -10
COc1ccccc1C(=O)N1CCN(Cc2cn[nH]c2-c2ccc(F)cc2F)CC1 | 1 | 15 | -8 | -25 | 4 | 86*
Cc1ccc(-c2cc(C(=O)N/N=C/c3cccnc3)n[nH]2)o1 | 1 | / | -3 | -7 | -1 | 71*
Cc1ccc2[nH]c(C)c(CCNC(=O)C3CCCCC3C(=O)OCC(F)(F)F)c2c1 (centres undefined) | 1 | -20 | -2 | -7 | 0 | 11
SMILES | TNAP act hiacc | Pf gametocyte | HMGR II inh | Furin inhibitor | TNAP inh hi DEA | TNAP inh no acc
Cc1cc(Cl)ccc1C(=O)C1CCCN(C(=O)c2n[nH]c3c2CCCC3)C1 (centres undefined) | 1.1 | 8 | -2 | -18 | -6 | 21
Clc1ccccc1-c1nc2nc3ccccc3nc2n1-c1ccc2c(c1)OCO2 | 1 | 2 | -1 | -13 | -2 | 2
COCC1CCN(Cc2cn[nH]c2-c2ccc(OC)cc2F)C1 (centres undefined) | 1 | 21 | -1 | -19 | -3 | 74*
COC(=O)c1nnn(-c2ccccc2)c1N | 1 | / | 5 | -18 | 0 | -4
O=C(c1cc2ccccc2o1)N1CCC(N2CCC(C(=O)N3CCCC3)CC2)CC1 | 1.1 | -17 | -6 | -1 | -10 | -16
COc1ccc(NC(=O)COC(=O)c2ccc(S(=O)(=O)N(C)c3ccccc3OC)cc2)c(OC)c1 | 1 | / | -5 | -18 | -3 | -2
C=CCC1(Cl)C(=O)C(Cl)=C(N2CCOCC2)C1(OC)OC (centres undefined) | / | -5 | / | -21 | / | /
COCCCN1C(=O)C(=O)/C(=C(/O)c2ccc(OC)cc2)C1c1ccc(O)c(OC)c1 (centres undefined) | 1 | / | 12* | -18 | -1 | 1
Cc1ccc(Cl)cc1N=C(N)N=C(N)N | 1 | 3 | 15* | -29 | -1 | -8
NS(=O)(=O)c1cccnc1Nc1cccc(Cl)c1Cl | 0.5 | 14 | 1 | -12 | 50* | 29
COc1cc(/C=N/NC(=O)COc2c(C)cc([N+](=O)[O-])cc2C)ccc1OC(=O)c1ccccc1 | 1 | -28 | 11* | -12 | -1 | 0
Cc1sc2ncnc(SCC(=O)N(C(C)C)C(C)C)c2c1C | 0.9 | -33 | 11* | -22 | 8 | 6
COc1ccc2cc(C(c3nnnn3C3CCCC3)N3CCCCCC3)c3nnnn3c2c1 (centres undefined) | 1 | / | 11* | -19 | -2 | -11
CCOc1cc(C(=O)N/N=C(\C)Cc2ccc(OC)cc2)cc(OCC)c1OCC | 1 | -9 | -1 | -17 | -1 | -27
CC(=O)Nc1cc(-c2ccc(F)cc2)[nH]n1 | 1 | -13 | 2 | -5 | 2 | 91*
Cc1cc(NC(=O)CSc2ccc(-c3ccc4c(c3)OCO4)nn2)no1 | 1 | / | 0 | -13 | -2 | -9
NS(=O)(=O)c1ccc(CNC(=O)/C=C/c2ccccc2[N+](=O)[O-])cc1 | 1 | -2 | -4 | -6 | 4 | 62*
COCCCn1c(C)c(C(C)=O)cc(NC(=O)c2ccccc2)c1=O | 1 | 21 | 11* | -16 | -3 | -5
O=C(Nc1nnc(-c2ccc3c(c2)CCCC3)o1)c1c(F)cccc1F | 1 | -31 | 10* | -3 | 3 | -1
Cc1cn2nc(N)c3ccccc3c2n1 | 1.1 | / | -3 | -16 | -9 | -17
O=C(CCc1nnc(Cc2ccc(-c3ccccc3)cc2)o1)NCCc1cccnc1 | 1.1 | 2 | 1 | -15 | -8 | -11
Cc1ccc(S(=O)(=O)N2CCC(=O)N(C(COC(=O)Nc3ccccc3)Cc3ccccc3)CC2)cc1 (centres undefined) | 1 | -23 | -9 | -17 | -2 | -11

High-throughput results from PubChem.
